Entries after “also recorded” stand apart in the source; their conditions may differ. Blank lines part the entries; values can stand above or below the compound they belong to.
How the values were obtained:
[1] = target: human NET (hNET) (Homo sapiens, UniProt P23975); assay: In vitro competition binding vs [3H]nisoxetine in transfected HEK-293 cells
[2] = test system: NET; settings: cited from earlier work
[3] = test system: NET; settings: rats, 60 min post injection; cited from earlier work
[4] = test system: NET; settings: cynomolgus monkeys and human; cited from earlier work
[5] = target: T1, NET (Macaca mulatta, UniProt Q9MYW8); assay: MicroPET imaging in anesthetized rhesus monkeys; format: in vivo, rhesus monkey; settings: for Peak ratio of uptake cerebellum to caudate / Peak ratio of uptake midbrain to caudate / Peak ratio of uptake thalamus to caudate: time not stated; for time of peak uptake in all regions of interest: followed by fast washout
[6] = target: T1, NET; assay: PET imaging in awake rhesus monkeys; format: in vivo, rhesus monkey; settings: for effect of isoflurane anesthesia / awake state on binding kinetics: awake vs anesthetized monkeys
[7] = Lipophilicity measurement; format: physicochemical; settings: relative to 1
How it was run: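 Radiolabeled test compound (~5–10 µCi) was added to 2 mL 1-octanol plus 2 mL 0.02 M sodium phosphate buffer (pH 7.4), vortexed 10 min at room temperature, then centrifuged 5 min. A 0.5 mL sample of each layer was gamma-counted and decay corrected. log P7.4 = log(octanol counts/buffer counts) per replicate; three replicates averaged.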

[8] = target: human SERT (hSERT) (Homo sapiens, UniProt P31645); assay: In vitro competition binding vs [3H]citalopram in transfected HEK-293 cells; settings: Ki ratio relative to 1
[9] = after injection, baseline, anesthetized
[10] = postinjection, baseline, anesthetized

T1 sequence (Q9MYW8 1-617): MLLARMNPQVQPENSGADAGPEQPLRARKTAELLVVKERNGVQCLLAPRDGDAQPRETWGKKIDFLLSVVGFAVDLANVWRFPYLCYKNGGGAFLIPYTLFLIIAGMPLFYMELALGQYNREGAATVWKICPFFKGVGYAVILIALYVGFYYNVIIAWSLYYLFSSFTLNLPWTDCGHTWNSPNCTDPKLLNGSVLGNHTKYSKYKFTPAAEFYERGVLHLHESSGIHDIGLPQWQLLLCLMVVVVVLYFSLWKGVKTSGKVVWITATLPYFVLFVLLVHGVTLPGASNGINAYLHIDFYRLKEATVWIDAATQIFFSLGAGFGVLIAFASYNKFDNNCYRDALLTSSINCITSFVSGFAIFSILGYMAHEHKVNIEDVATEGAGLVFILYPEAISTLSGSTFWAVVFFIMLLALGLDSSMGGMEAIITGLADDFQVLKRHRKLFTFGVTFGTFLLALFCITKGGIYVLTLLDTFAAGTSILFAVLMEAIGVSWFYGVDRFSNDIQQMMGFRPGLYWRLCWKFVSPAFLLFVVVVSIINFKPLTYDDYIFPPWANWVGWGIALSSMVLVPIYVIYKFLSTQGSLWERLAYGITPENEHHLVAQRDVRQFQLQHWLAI
Chain of human NET (hNET) (P23975 whole entry): as the sequence (Q9MYW8 1-617) above, with S15N, A19T, V246I, I410V, I427V, G452S, V606I counted along it
Chain of human SERT (hSERT) (P31645 whole entry): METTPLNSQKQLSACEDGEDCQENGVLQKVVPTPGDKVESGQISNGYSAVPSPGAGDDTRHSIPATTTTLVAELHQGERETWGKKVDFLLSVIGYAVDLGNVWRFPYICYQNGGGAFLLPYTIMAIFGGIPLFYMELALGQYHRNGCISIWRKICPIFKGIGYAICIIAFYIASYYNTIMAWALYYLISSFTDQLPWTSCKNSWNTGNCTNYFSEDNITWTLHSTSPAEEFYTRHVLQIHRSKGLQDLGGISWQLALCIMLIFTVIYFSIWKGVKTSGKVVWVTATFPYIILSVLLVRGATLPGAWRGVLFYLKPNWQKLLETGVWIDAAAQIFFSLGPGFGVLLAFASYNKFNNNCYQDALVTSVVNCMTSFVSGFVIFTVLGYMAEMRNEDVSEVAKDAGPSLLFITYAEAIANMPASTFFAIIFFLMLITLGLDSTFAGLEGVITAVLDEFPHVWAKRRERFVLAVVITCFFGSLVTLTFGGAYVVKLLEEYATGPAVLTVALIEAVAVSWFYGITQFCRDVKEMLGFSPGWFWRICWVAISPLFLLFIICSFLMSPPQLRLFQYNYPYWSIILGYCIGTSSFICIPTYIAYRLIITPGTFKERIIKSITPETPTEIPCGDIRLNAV

Structure (SMILES): COc1ccccc1O[C@@H](c1ccccc1)[C@@H]1CNCCO1 [(S,S)-MeNER, reference compound]
NET selectivity DAT/NET ([1]; ratio of Ki values): >2000

Structure (SMILES): [11CH3]Oc1ccccc1O[C@@H](c1ccccc1)[C@@H]1CNCCO1 [(S,S)-[^11C]MeNER]
ratios of uptake in NET-rich brain regions to striatum ([2]; 90 min postinjection): 1.4–1.6
thalamus-to-striatum uptake ratios ([2]; cynomolgus monkeys and baboons): 1.4–1.6
hypothalamus-to-striatum uptake ratio [3]: 2.5

Structure (SMILES): [2H]C([2H])([18F])Oc1ccccc1O[C@@H](c1ccccc1)[C@H]1CNCCO1 [(S,S)-[^18F]FMeNER-D2]
thalamus-to-striatum binding ratio [4]: ~ 1.5

highest ratios of uptake in NET-rich regions to that in caudate ([5]; 45 min, anesthetized): 1.30–1.45
Ratio of uptake pons to caudate (peak) ([5]; 45 min, baseline, anesthetized): 1.40
time of peak uptake of radioactivity in thalamus and pons [5, 9]: 15.5 to 27.5 min
time to specific binding peak equilibrium (quasi-equilibrium) ([5]; after injection, both anesthetized and awake states): less than 1 h
half-time for clearance from peak uptake (T1/2), thalamus and pons ([5]; baseline, anesthetized): ~ 105 min
time of peak uptake in caudate [5, 10]: 18 to 35 min
time of peak uptake in midbrain and cerebellum [5, 10]: 9.5 to 18.5 min
effect of isoflurane anesthesia / awake state on binding kinetics [6]: not significantly altered
time of peak uptake ([6]; both awake and anesthetized monkey studies): 17.5 to 35 min
Structure (SMILES): [11CH3]c1ccccc1O[C@@H](c1ccccc1)[C@@H]1CNCCO1 [[^11C]1]

displacement of radioactivity in the caudate in chase study with SERT ligand ([5]; (R,S)-citalopram HBr 1.5 mg/kg 40 min after injection): no displacement
time of peak uptake of radioactivity in thalamus and midbrain [5, 9]: 27.5 to 45 min
washout T1/2, thalamus and midbrain ([5]; baseline, anesthetized): ~ 160 min
Structure (SMILES): [11CH3]c1ccccc1S[C@@H](c1ccccc1)[C@@H]1CNCCO1 [[^11C]4]
effect of isoflurane anesthesia / awake state on binding kinetics [6]: markedly decreased; also recorded: greatly decreased

Structure (SMILES): [18F]CCOc1ccccc1OC(c1ccccc1)C1CNCCO1 (centres unmarked) [[^18F]2]
Peak ratio of uptake cerebellum to caudate ([5]; baseline, anesthetized): 1.05
Peak ratio of uptake midbrain to caudate ([5]; baseline, anesthetized): 1.13
Peak ratio of uptake thalamus to caudate ([5]; baseline, anesthetized): 1.13
time of peak uptake in all regions of interest ([5]; baseline, anesthetized): 15 min

Structure (SMILES): [18F]CCCOc1ccccc1OC(c1ccccc1)C1CNCCO1 (centres unmarked) [[^18F]3]
Peak ratio of uptake cerebellum to caudate ([5]; baseline, anesthetized): 0.95
Peak ratio of uptake midbrain to caudate ([5]; baseline, anesthetized): 1.18
Peak ratio of uptake thalamus to caudate ([5]; baseline, anesthetized): 1.18
time of peak uptake in all regions of interest ([5]; baseline, anesthetized): 15 min

increase of log P7.4 on substitution of oxygen by sulfur [7]: 0.43
times more potent than 1 for the NET ([1]; Ki ratio relative to 1): 3.4 times
times more potent than 1 for the SERT [8]: 6.5 times
Structure (SMILES): Cc1ccccc1S[C@@H](c1ccccc1)[C@@H]1CNCCO1 [compound 4, (2S,3S)-2-[α-(2-Methylphenylthio)phenylmethyl]morpholine]

From article PMC2746395 (Journal of medicinal chemistry, 2009)
